# Reference: ChEMBL document CHEMBL1131232, “New azole antifungals. 3. Synthesis and antifungal activity of 3-substituted-4(3H)-quinazolinones” (J Med Chem, 1998)
# What was measured:
# [1] = In vitro antifungal activity against 6 filamentous fungi; type: functional; conditions: read-out: MIC
# Summary of the method: (§1)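 Agar dilution on Kimmig's agar with 0.5% glycerol, using ATCC strains or clinical isolates. Drug stocks were 800 μg/mL in 50% ethanol, tested as 2-fold dilutions from 80 to 0.03 μg/mL. Inocula were 10⁵ cfu/mL. […] Geometric means took >80 as 160 and ≤0.03 as 0.03.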
# Candida albicans [2] = assay: (§2) In vivo antifungal activity against murine candidosis model after peroral administration with 2.5 mg/kg at various time intervals. (percent protection for 100% mortality with fluconazole-treated group.); type: functional; conditions: route oral
# Summary of the method: (§3)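 Groups of 10 male mice were infected iv with 0.2 mL of C. albicans at 2 to 8×10^7 cfu/mL. Drug was given orally as a suspension in 1% Tween + 0.2% carboxymethylcellulose at 1, 4 and 24 h post-infection; controls got vehicle only. Survival was scored on days 3, 5, 7 and 9. Read-out was % survival on the day all untreated controls died, or on the day all mice given fluconazole at the same dose died.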
# Candida albicans [3] = assay: (§4) In vivo antifungal activity against murine candidosis model after peroral administration with 2.5 mg/kg at various time intervals. (percent protection for 100% mortality with untreated group); type: functional; conditions: route oral; summary of the method: as §3
# [4] = In vitro for antifungal activity against 10 yeasts; type: functional; conditions: read-out: MIC; summary of the method: as §1
# Mus musculus [5] = assay: as §2; type: functional; conditions: route oral; summary of the method: as §3
# Mus musculus [6] = assay: as §4; type: functional; conditions: route oral; summary of the method: as §3
# Candida albicans [7] = assay: Tested in vivo for anti-candida activity in mice model 1 (dose:0.5 mg/kg, fluconazole-treated group); type: functional
# Candida albicans [8] = assay: Tested in vivo for anti-candida activity in mice model 1 (dose: 0.5 mg/kg, untreated group).; type: functional
# Mus musculus [9] = assay: In vivo antifungal activity against murine candidosis model after peroral administration with 0.25 mg/kg at various time intervals. (percent protection for 100% mortality with untreated group); type: functional; conditions: route oral; summary of the method: as §3
# Mus musculus [10] = assay: In vivo antifungal activity against murine candidosis model after peroral administration with 0.25 mg/kg at various time intervals. (percent protection for 100% mortality with fluconazole-treated group.); type: functional; conditions: route oral; summary of the method: as §3
# [11] = Half-life in rats after iv administration; type: ADME, organism-based; conditions: rat, in vivo
# Candida albicans [12] = assay: The compound was tested in vitro for antifungal activity against Candida albicans.; type: functional; summary of the method: as §1
# Candida albicans [13] = assay: In vivo antifungal activity against murine candidosis model after peroral administration with 0.5 mg/kg at various time intervals. (percent protection for 100% mortality with fluconazole-treated group.); type: functional; conditions: route oral; summary of the method: as §3
# Candida albicans [14] = assay: In vivo antifungal activity against murine candidosis model after peroral administration with 0.5 mg/kg at various time intervals. (percent protection for 100% mortality with untreated group); type: functional; conditions: route oral; summary of the method: as §3
# Rattus norvegicus = assay: In vivo activity against disseminated aspergillosis (liver) in immunocompromized rat model at a dose of 2 mg/kg, bid, po; type: functional
# Oryctolagus cuniculus [15] = assay: In vivo antifungal activity against systemic candidosis in rabbit lung at a dose of 12.5 mg/kg, qd, po.; type: functional
# Summary of the method: (§5)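 Groups of 10 male New Zealand rabbits were infected iv with C. albicans (1.2×10^7 cfu/kg). Drug was given orally as a suspension in 1% Tween 80 + 0.2% carboxymethylcellulose 4 h post-infection, then qd for 6 more days; controls got vehicle. On day 7, kidney or lung was homogenized in saline and plated on Sabouraud agar (37 °C, 7 days). Read-out was log cfu/g wet tissue.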
# Oryctolagus cuniculus [16] = assay: In vivo antifungal activity against systemic candidosis in rabbit kidney at a dose of 12.5 mg/kg, qd, po.; type: functional; summary of the method: as §5
# Mus musculus [17] = assay: The compound was tested in vivo for anti-candida activity in mice model 2(dose: 1 mg/kg, untreated group).; type: functional
# Mus musculus [18] = assay: The compound was tested in vivo for anti-candida activity in mice model 2(dose :1 mg/kg,fluconazole-treated group); type: functional
Compound,MIC [1],Protection (Candida albicans [2]),MIC [4],Protection (Candida albicans [8]),other results
C[C@@H](n1cnc2cc(Cl)ccc2c1=O)[C@](O)(Cn1ccnc1)c1ccc(F)cc1F,28 µg/mL,0%,2 µg/mL,–,Protection (Candida albicans [3]): 0%
COc1cc2ncn([C@H](C)[C@](O)(Cn3cncn3)c3ccc(F)cc3F)c(=O)c2cc1OC,80 µg/mL,0%,7.6 µg/mL,–,Protection (Candida albicans [3]): 0%
C[C@H](n1cnc2cc(Cl)ccc2c1=O)[C@@](O)(Cn1cncn1)c1ccc(F)cc1F,> 80 µg/mL,–,40 µg/mL,–,Protection (Mus musculus [5]): 0%; Protection (Mus musculus [6]): 0%
C[C@@H](n1ncn(-c2ccc(OCC(F)(F)C(F)F)cc2)c1=O)[C@](O)(Cn1cncn1)c1ccc(F)cc1F,8.9 µg/mL,–,2.6 µg/mL,100%,Protection (Candida albicans [7]): 100%
C[C@@H](NC(=O)c1ccc(C(F)(F)F)cc1)[C@](O)(Cn1cncn1)c1ccc(F)cc1F,22 µg/mL,–,4.6 µg/mL,100%,Protection (Candida albicans [7]): 100%
C[C@@H](n1cnc2cc(Cl)ccc2c1=O)[C@](O)(Cn1cncn1)c1ccccc1F,1.1 µg/mL,0%,0.7 µg/mL,–,Protection (Candida albicans [3]): 20%
C[C@@H](n1cnc2c(Cl)cccc2c1=O)[C@](O)(Cn1cncn1)c1ccc(F)cc1F,45 µg/mL,0%,2.5 µg/mL,–,Protection (Candida albicans [3]): 0%
COc1cccc2c(=O)n([C@H](C)[C@](O)(Cn3cncn3)c3ccc(F)cc3F)cnc12,> 80 µg/mL,0%,10 µg/mL,–,Protection (Candida albicans [3]): 0%
C[C@@H](n1cnc2cc(Cl)ccc2c1=O)[C@@](O)(Cn1cncn1)c1ccc(F)cc1F,> 80 µg/mL,–,> 80 µg/mL,–,Protection (Mus musculus [9]): 0%; Protection (Mus musculus [10]): 0%
C[C@@H](n1cnc2ncccc2c1=O)[C@](O)(Cn1cncn1)c1ccc(F)cc1F,> 80 µg/mL,–,43 µg/mL,–,Protection (Mus musculus [5]): 0%; Protection (Mus musculus [6]): 0%
C[C@@H](n1cnc2cc(Cl)ccc2c1=O)[C@](O)(Cn1cncn1)c1ccc(Cl)cc1Cl,1.6 µg/mL,0%,0.2 µg/mL,–,Protection (Mus musculus [6]): 80%
C[C@@H](n1cnc2cc(I)ccc2c1=O)[C@](O)(Cn1cncn1)c1ccc(F)cc1F,0.9 µg/mL,–,0.3 µg/mL,–,half-life [11]: > 48 h; MIC (Candida albicans [12]): < 0.03 µg/mL; Protection (Candida albicans [13]): 0%; Protection (Candida albicans [14]): 100%
C[C@H](n1cnc2cc(Cl)ccc2c1=O)[C@](O)(Cn1cncn1)c1ccc(F)cc1F,65 µg/mL,–,7.4 µg/mL,–,Protection (Mus musculus [9]): 0%; Protection (Mus musculus [10]): 0%
C[C@@H]1[C@H](O)[C@@H](C)/C=C/C=C/C=C/C=C/C=C/C=C/C=C/[C@H](O[C@@H]2O[C@H](C)[C@@H](O)[C@H](N)[C@@H]2O)C[C@@H]2O[C@](O)(C[C@@H](O)C[C@@H](O)[C@H](O)CC[C@@H](O)C[C@@H](O)CC(=O)O[C@H]1C)C[C@H](O)[C@H]2C(=O)O [AMPHOTERICIN B],–,–,–,–,Log cfu/g (Rattus norvegicus): 0.1
OC(Cn1cncn1)(Cn1cncn1)c1ccc(F)cc1F [FLUCONAZOLE],> 80 µg/mL,–,30 µg/mL,100%,Log cfu/g (Oryctolagus cuniculus [15]): 1.44; Log cfu/g (Oryctolagus cuniculus [16]): 1.29
C[C@H]([C@](O)(Cn1cncn1)c1ccc(F)cc1F)S(C)(=O)=O [GENACONAZOLE],25 µg/mL,–,8.7 µg/mL,100%,Protection (Mus musculus [17]): 100%; Protection (Mus musculus [18]): 20%; Protection (Candida albicans [7]): 100%
CCC(C)n1ncn(-c2ccc(N3CCN(c4ccc(OC[C@@H]5CO[C@@](Cn6cncn6)(c6ccc(Cl)cc6Cl)O5)cc4)CC3)cc2)c1=O (stereo partly specified) [ITRACONAZOLE],63 µg/mL,–,5.2 µg/mL,0%,Protection (Candida albicans [7]): 0%
C[C@@H](c1nc(-c2ccc(C#N)cc2)cs1)[C@](O)(Cn1cncn1)c1ccc(F)cc1F [RAVUCONAZOLE],0.8 µg/mL,–,0.3 µg/mL,50%,Protection (Mus musculus [17]): 20%; Protection (Mus musculus [18]): 0%; Protection (Candida albicans [7]): 0%
